How the values were obtained:
[1] = tested on: Penicillium digitatum; assay: Fungicidal activity against Penicillium digitatum infected Valenica oranges assessed as fruit weight loss at 600 mg/L treated for 1 min at 20 degC postharvest at 20 hr after fungal conidial inoculation measured after 21 days of storage at 17 degC in presence of 0.5% SBC (water Rvb = 10.79%); format: functional
[2] = tested on: Penicillium digitatum; assay: Fungicidal activity against Penicillium digitatum infected Valenica oranges assessed as fruit weight loss at 400 mg/L treated for 1 min at 40 degC postharvest at 20 hr after fungal conidial inoculation measured after 7 days of storage at 17 degC in presence of 2% SBC (water Rvb = 4.70%); format: functional
[3] = tested on: Penicillium digitatum; assay: Fungicidal activity against Penicillium digitatum infected Valenica oranges assessed as fruit weight loss at 400 mg/L treated for 1 min at 40 degC postharvest at 20 hr after fungal conidial inoculation measured after 7 days of storage at 17 degC (water Rvb = 3.42%); format: functional
[4] = tested on: Penicillium digitatum; assay: Fungicidal activity against TBZ-resistant Penicillium digitatum infected Valencia oranges assessed as postharvest green mold incidence at 200 mg/L treated for 1 min at 50 degC at 20 hr after fungal conidial inoculation measured after 7 days of storage at 20 degC (water Rvb = 56.7%); format: functional
[5] = tested on: Penicillium digitatum; assay: (§1) Fungicidal activity against TBZ-sensitive Penicillium digitatum infected Nova mandarins assessed as postharvest green mold incidence at 400 mg/L treated for 1 min at 40 degC at 20 hr after fungal conidial inoculation measured after 5 days of storage at 20 degC in presence of 0.5% SBC (water Rvb = 100%); format: functional
Method in brief: (§2)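 Fruit were surface-disinfected in 1 g/L hypochlorite for 30 s, rinsed, dried, then wounded twice equatorially (2 mm × 2 mm rod). Inoculation was a 1 min dip in P. digitatum conidia, 1 × 10^5 conidia/mL final. Fruit were held 20 h at 20 °C and 90% RH, dipped 1 min (SBC wt/vol), and air-dried. Storage was 20 °C, 90% RH. Decay incidence (% fruit with lesions) was scored at 5 d for mandarins and 7 d for oranges. Three replicates of 40 fruit were used; arcsin-transformed data were compared by LSD, p ≤ 0.05.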

[6] = tested on: Penicillium digitatum; assay: Fungicidal activity against TBZ-sensitive Penicillium digitatum infected Nova mandarins assessed as postharvest green mold incidence at 400 mg/L treated for 1 min at 40 degC at 20 hr after fungal conidial inoculation measured after 5 days of storage at 20 degC (water Rvb = 100%); format: functional; method in brief: as §2
[7] = tested on: Fruit; assay: Drug residues in Citrus sinensis cvs. Valencia late (Valencia oranges) at 400 mg/L treated for 1 min at 40 degC postharvest measured after 20 days of storage at 17 degC by GC analysis; format: ADME
Method in brief: (§3)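 'Valencia' oranges were dipped 1 min in TBZ at 600 mg/L (20 °C, ±0.5, 1 or 2% wt/vol SBC), 400 mg/L (40 °C, ±SBC) or 200 mg/L (50 °C, alone), then air-dried. They were sampled at 0, 10 and 20 days at 17 °C. Peel of five fruit was frozen, and 5 g of homogenate was extracted with ethyl acetate/hexane (1/1) plus NaCl. The extract was dried under N2, taken up in acetone and analysed by GC. Results are mg/kg on a whole-fruit basis.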

[8] = tested on: Fruit; assay: Drug residues in Citrus sinensis cvs. Valencia late (Valencia oranges) at 600 mg/L treated for 1 min at 20 degC postharvest measured after 20 days of storage at 17 degC in presence of 2% SBC by GC analysis; format: ADME; method in brief: as §3
[9] = tested on: Fruit; assay: Total drug residues in Citrus sinensis cvs. Salustiana (Salustiana oranges) fruit at 600 mg/L treated for 3 min at 50 degC postharvest measured after overnight incubation at 17 degC by GC analysis; format: ADME; details: 0.05 h
Method in brief: (§4)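 'Salustiana' oranges were water-washed, dried, dipped, then dried overnight at 17 °C in the dark. Unextracted fruit were used for total residues. Peel from five oranges was frozen at -18 °C. 5 g homogenized peel was extracted with 10 mL ethyl acetate/hexane (1/1) plus 2 g NaCl, shaken 30 min, then 1 mL of organic layer was dried under N2, redissolved in acetone, and run by GC without cleanup. Results are on a whole-fruit basis.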

[10] = tested on: Fruit; assay: Total drug residues in Citrus sinensis cvs. Salustiana (Salustiana oranges) fruit at 600 mg/L treated for 3 min at 20 degC postharvest measured after overnight incubation at 17 degC by GC analysis; format: ADME; details: 0.05 h; method in brief: as §4
[11] = tested on: Inner fruit; assay: Drug residues in Citrus sinensis cvs. Salustiana (Salustiana oranges) inner fruit at 600 mg/L treated for 1 min at 20 degC postharvest measured after overnight incubation at 17 degC in presence of 2% SBC by GC analysis; format: ADME
Method in brief: (§5)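 'Salustiana' oranges were washed with water and air-dried. They were dipped 1 or 3 min in TBZ 600 mg/L at 20 or 50 °C, or 1 min in TBZ 600 mg/L plus 2% SBC at 20 °C, then dried overnight at 17 °C in the dark. Surface residue was taken by water extraction and wax residue by chloroform extraction. Inner residue was measured in fruit after both extractions. Extracts were dried under N2, taken up in acetone and analysed by GC. Values are mg/kg on a whole-fruit basis.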

[12] = tested on: Fruit; assay: Drug residues in Citrus sinensis cvs. Valencia late (Valencia oranges) at 600 mg/L treated for 1 min at 20 degC postharvest measured after 10 days of storage at 17 degC in presence of 1% SBC by GC analysis; format: ADME; method in brief: as §3
[13] = tested on: Fruit; assay: Drug residues in Citrus sinensis cvs. Valencia late (Valencia oranges) at 600 mg/L treated for 1 min at 20 degC postharvest measured after 10 days of storage at 17 degC by GC analysis; format: ADME; method in brief: as §3
[14] = tested on: Fruit; assay: Drug residues in Citrus sinensis cvs. Valencia late (Valencia oranges) at 400 mg/L treated for 1 min at 40 degC postharvest measured immediately post-drug treatment by GC analysis; format: ADME; method in brief: as §3
[15] = tested on: Penicillium digitatum; assay: as §1, with “TBZ-resistant” for “TBZ-sensitive”, “2%” for “0.5%”, “61.7%)” for “100%)”; format: functional
[16] = tested on: Penicillium digitatum; assay: as §1, with “TBZ-resistant” for “TBZ-sensitive”, “1%” for “0.5%”, “76.7%)” for “100%)”; format: functional
[17] = tested on: Penicillium digitatum; assay: as §1, with “TBZ-resistant” for “TBZ-sensitive”, “83.3%)” for “100%)”; format: functional
[18] = tested on: Penicillium digitatum; assay: as §1, with “TBZ-resistant” for “TBZ-sensitive”, “600” for “400”, “20” for “40”, “1%” for “0.5%”, “83.3%)” for “100%)”; format: functional
[19] = tested on: Inner fruit; assay: Drug residues in Citrus sinensis cvs. Salustiana (Salustiana oranges) inner fruit at 600 mg/L treated for 3 min at 50 degC postharvest measured after overnight incubation at 17 degC by GC analysis; format: ADME; details: 0.05 h; method in brief: as §5
[20] = tested on: Fruit surface; assay: Drug residues on Citrus sinensis cvs. Salustiana (Salustiana oranges) fruit surface at 600 mg/L treated for 3 min at 50 degC postharvest measured after overnight incubation at 17 degC by GC analysis; format: ADME; details: 0.05 h; method in brief: as §5
[21] = tested on: Fruit; assay: Drug residues in Citrus sinensis cvs. Valencia late (Valencia oranges) at 400 mg/L treated for 1 min at 40 degC postharvest measured after 20 days of storage at 17 degC in presence of 2% SBC by GC analysis; format: ADME; method in brief: as §3

Structure (SMILES): c1ccc2[nH]c(-c3cscn3)nc2c1 [THIABENDAZOLE]
- Activity [1]: 11.84%
- Activity [2]: 4.55%
- Activity [3]: 3.22%
- Activity [4]: 37.5%
- Activity [5]: 0%
- Activity [6]: 1.7%
- Drug uptake [7]: 0.87 mg/kg
- Drug uptake [8]: 1.38 mg/kg
- Drug uptake [9]: 1.6 mg/kg
- Drug uptake [10]: 1.1 mg/kg
- Drug uptake [11]: 0.01 mg/kg
- Drug uptake [12]: 1.45 mg/kg
- Drug uptake [13]: 1.57 mg/kg
- Drug uptake [14]: 0.83 mg/kg
- Activity [15]: 23.3%
- Activity [16]: 40%
- Activity [17]: 70%
- Activity [18]: 65%
- Drug uptake [19]: 0.4 mg/kg
- Drug uptake [20]: 0.69 mg/kg
- Drug uptake [21]: 0.58 mg/kg

Reference: ChEMBL document CHEMBL3045217, “Factors affecting the synergy of thiabendazole, sodium bicarbonate, and heat to control postharvest green mold of citrus fruit” (J Agric Food Chem, 2008)
